Results from PMC5644118 (Chemical Science, 2014).

Biological target: heparin-stabilized human rhSkin β-tryptase (Homo sapiens, UniProt P20231)
Assay: β-tryptase enzyme inhibition assay
Format: biochemical
In short: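 Heparin-stabilized recombinant human skin β-tryptase in 50 mM Tris-HCl, pH 7.4, run in a high-throughput format. Activity was read as release of free AMC from the cleaved Gly-Pro-Arg-AMC peptide substrate. Inhibition mode was assessed by Dixon plots (1/v against inhibitor concentration) at substrate 25, 50, 75, 100, 150 and 200 μM.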

Sequence of heparin-stabilized human rhSkin β-tryptase (P20231 31-275): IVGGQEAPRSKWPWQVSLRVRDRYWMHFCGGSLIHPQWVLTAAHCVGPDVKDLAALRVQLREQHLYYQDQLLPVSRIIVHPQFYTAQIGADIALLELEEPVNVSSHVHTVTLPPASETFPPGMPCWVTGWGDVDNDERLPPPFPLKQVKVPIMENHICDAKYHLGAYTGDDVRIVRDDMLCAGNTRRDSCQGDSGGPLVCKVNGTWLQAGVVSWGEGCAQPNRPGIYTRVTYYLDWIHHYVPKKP

inhibition of β-tryptase (in words): no inhibition of β-tryptase at all
Compound: C[C@H](NC(=O)CNC(=O)CCC(=O)N/N=C/c1cc(/C=N/NC(=O)CCC(=O)NCC(=O)N[C@@H](C)C(=O)N[C@@H](Cc2ccccc2)C(=O)N[C@@H](CCC(=O)O)C(N)=O)cc(/C=N/NC(=O)CCC(=O)NCC(=O)N[C@@H](C)C(=O)N[C@@H](Cc2ccccc2)C(=O)N[C@@H](CCC(=O)O)C(N)=O)c1)C(=O)N[C@@H](Cc1ccccc1)C(=O)N[C@@H](CCC(=O)O)C(N)=O [5(E)3]
